Experiments:
[1] = folding enthalpy; higher = less favourable; fluorescence melt of hairpins on a sequencing array, two-state fit; conditions: sodium 0.088 M
How it was run: (§1)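 Bootstrapped two-state fits yielded melting temperature and folding enthalpy for library hairpins. Cy3 fluorescence, with annealed Cy3 and quencher oligos, was imaged on a sequenced MiSeq flow cell in 50 mM Na-HEPES pH 8.0, 25 mM NaCl in 2.5 °C steps up to 60 °C, and normalised to pre-quench Cy3 and to control constructs. Four replicates were combined by inverse variance, and fitted temperatures were raised by 9.35 °C to match UV melts.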

[2] = melting temperature; fluorescence melt of hairpins on a sequencing array, two-state fit, raised by 9.35 °C to match UV melts; conditions: sodium 0.088 M
How it was run: as §1

Row | Sequence | folding enthalpy [1] [kcal/mol] | Tm [2] [°C]
1 | GATCTCTCTAGAGATC ((((((....)))))) | -37.4 | 56.3
2 | GATCTCTGCAGAGATC ((((((....)))))) | -41.6 | 57
3 | GATCTCTGGAGAGATC ((((((....)))))) | -34.4 | 53.1
4 | GATCTCTGTCGAGATC ((((((....)))))) | -37.4 | 51.8
5 | GATCTCTTATGAGATC ((((((....)))))) | -43.4 | 54.1
6 | GATCTCTTGGGAGATC ((((((....)))))) | -40.4 | 54
7 | GATCTCTTTGGAGATC ((((((....)))))) | -44.5 | 55.1
8 | GATCTCTTTTGAGATC ((((((....)))))) | -39.2 | 55
9 | GATCTGACACAGATC ((((((...)))))) | -35.7 | 48.1
10 | GATCTGACCACAGATC ((((((....)))))) | -36.3 | 49
11 | GATCTGAGCTCAGATC ((((((....)))))) | -51.6 | 55.6
12 | GATCTGATAACAGATC ((((((....)))))) | -35.7 | 47
13 | GATCTGATCGCAGATC ((((((....)))))) | -11.2 | 42.3
14 | GATCTGATTACAGATC ((((((....)))))) | -40.5 | 50
15 | GATCTGATTGCAGATC ((((((....)))))) | -29.1 | 48.2
16 | GATCTGCAACCAGATC ((((((....)))))) | -31.7 | 46.2
17 | GATCTGCATTCAGATC ((((((....)))))) | -39.6 | 48.9
18 | GATCTGCCACAGATC ((((((...)))))) | -31.8 | 48.9
19 | GATCTGCCATCAGATC ((((((....)))))) | -46 | 49.4
20 | GATCTGCCCCCAGATC ((((((....)))))) | -34.5 | 48.3
21 | GATCTGCCCTCAGATC ((((((....)))))) | -42.5 | 49.8
22 | GATCTGCCTACAGATC ((((((....)))))) | -41.8 | 50.8
23 | GATCTGCGAAAGCAAATC (((.(((....))).))) | -18.4 | 36.5
24 | GATCTGCGAAAGCATATC (((.(((....))).))) | -20.7 | 41.1

Row | Sequence | folding enthalpy [1] [kcal/mol] | Tm [2] [°C]
25 | GATCTGCGCCCAGATC ((((((....)))))) | -29.2 | 48.4
26 | GATCTGCTACCAGATC ((((((....)))))) | -37.4 | 48.8
27 | GATCTGCTCCCAGATC ((((((....)))))) | -37.1 | 47.9
28 | GATCTGCTTTCAGATC ((((((....)))))) | -40.1 | 49.1
29 | GATCTGGAGACAGATC ((((((....)))))) | -33.9 | 52
30 | GATCTGGAGTCAGATC ((((((....)))))) | -48.3 | 48.1
31 | GATCTGGATACAGATC ((((((....)))))) | -34 | 56.7
32 | GATCTGGCAACAGATC ((((((....)))))) | -35 | 57.6
33 | GATCTGGCGGCAGATC ((((((....)))))) | -53.2 | 53.3
34 | GATCTGGCTACAGATC ((((((....)))))) | -42 | 59.4
35 | GATCTGGGACAGATC ((((((...)))))) | -35.5 | 58.1
36 | GATCTGGGCACAGATC ((((((....)))))) | -40 | 59.3
37 | GATCTGGGGTCAGATC ((((((....)))))) | -34.5 | 48.7
38 | GATCTGGGTTCAGATC ((((((....)))))) | -43.3 | 49.4
39 | GATCTGGTATCAGATC ((((((....)))))) | -41.8 | 55.5
40 | GATCTGGTGTCAGATC ((((((....)))))) | -35.2 | 49.8
41 | GATCTGTAAACAGATC ((((((....)))))) | -39.5 | 50.3
42 | GATCTGTAACCAGATC ((((((....)))))) | -29.3 | 46.8
43 | GATCTGTACCAGATC ((((((...)))))) | -31.9 | 49.3
44 | GATCTGTACGCAGATC ((((((....)))))) | -44.9 | 54.4
45 | GATCTGTAGACAGATC ((((((....)))))) | -35.5 | 50.8
46 | GATCTGTCAACAGATC ((((((....)))))) | -39.1 | 51.6
47 | GATCTGTCGACAGATC ((((((....)))))) | -49.6 | 55.1
48 | GATCTGTCGCAGATC ((((((...)))))) | -24.5 | 48.5

Row | Sequence | folding enthalpy [1] [kcal/mol] | Tm [2] [°C]
49 | GATCTGTGCACAGATC ((((((....)))))) | -48.9 | 57.9
50 | GATCTGTGCCCAGATC ((((((....)))))) | -30.6 | 49
51 | GATCTGTGGTCAGATC ((((((....)))))) | -38.7 | 49.6
52 | GATCTGTGTACAGATC ((((((....)))))) | -47.9 | 56
53 | GATCTGTGTCCAGATC ((((((....)))))) | -31.8 | 49.2
54 | GATCTGTTAACAGATC ((((((....)))))) | -39.8 | 54.7
55 | GATCTGTTACAGATC ((((((...)))))) | -36.3 | 50.5
56 | GATCTGTTCCAGATC ((((((...)))))) | -30.4 | 50.7
57 | GATCTGTTTCAGATC ((((((...)))))) | -34.5 | 50.5
58 | GATCTGTTTCCAGATC ((((((....)))))) | -34.9 | 49.3
59 | GATCTTAAGCAAGATC ((((((....)))))) | -31.3 | 40.1
60 | GATCTTAATCAAGATC ((((((....)))))) | -26.5 | 38.6
61 | GATCTTACCCAAGATC ((((((....)))))) | -26.2 | 42.1
62 | GATCTTACCGAAGATC ((((((....)))))) | -33 | 42.9
63 | GATCTTAGAAAAGATC ((((((....)))))) | -21.6 | 36.4
64 | GATCTTAGGCAAGATC ((((((....)))))) | -27.9 | 42.8
65 | GATCTTAGTAAAGATC ((((((....)))))) | -30.3 | 43.1
66 | GATCTTATCCAAGATC ((((((....)))))) | -31.6 | 42.6
67 | GATCTTATCGAAGATC ((((((....)))))) | -20.8 | 38.7
68 | GATCTTATTCAAGATC ((((((....)))))) | -31.7 | 43.5
69 | GATCTTCAATAAGATC ((((((....)))))) | -30.6 | 39.8
70 | GATCTTCAGAAGATC ((((((...)))))) | -35.9 | 40.3
71 | GATCTTCATCAAGATC ((((((....)))))) | -29.9 | 40.3
72 | GATCTTCCAGAAGATC ((((((....)))))) | -33.7 | 46

Reference: the array DNA melting data of Ke et al. (doi:10.1101/2024.01.08.574731)
